SENP8 block-1 – SENP8 protease inhibitors, primary screen, biochemical, luminescence. inhibition, % at 10 µM. 330,000 tested, 1.2% active. Sentrin-specific protease 8 (Homo sapiens), Q96LD8. AID 2540, 2010. purified SENP8, Z-RLRGG-aminoluciferin cleavage; in the data active = inhibition above about 50%
Target sequence (Q96LD8 whole entry, looked up): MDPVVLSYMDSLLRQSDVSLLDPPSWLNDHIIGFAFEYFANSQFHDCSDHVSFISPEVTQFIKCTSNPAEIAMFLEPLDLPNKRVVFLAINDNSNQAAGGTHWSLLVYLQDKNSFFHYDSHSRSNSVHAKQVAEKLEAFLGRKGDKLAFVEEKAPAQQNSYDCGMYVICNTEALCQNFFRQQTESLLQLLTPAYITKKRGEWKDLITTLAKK
SENP6 inh – SENP6 protease inhibitors, primary screen, biochemical, luminescence, uHTS; 330,000 tested, 1.8% active; AID 2599, 2010; Sentrin-specific protease 6 (Homo sapiens), Q9GZR1; Recombinant SENP6 catalytic domain, aminoluciferin luminescence; inhibition, % at 10 µM;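 active = inhibition above about 50% at the single tested dose, limit read from the data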
Target sequence (Q9GZR1 628-1112 limits assumed): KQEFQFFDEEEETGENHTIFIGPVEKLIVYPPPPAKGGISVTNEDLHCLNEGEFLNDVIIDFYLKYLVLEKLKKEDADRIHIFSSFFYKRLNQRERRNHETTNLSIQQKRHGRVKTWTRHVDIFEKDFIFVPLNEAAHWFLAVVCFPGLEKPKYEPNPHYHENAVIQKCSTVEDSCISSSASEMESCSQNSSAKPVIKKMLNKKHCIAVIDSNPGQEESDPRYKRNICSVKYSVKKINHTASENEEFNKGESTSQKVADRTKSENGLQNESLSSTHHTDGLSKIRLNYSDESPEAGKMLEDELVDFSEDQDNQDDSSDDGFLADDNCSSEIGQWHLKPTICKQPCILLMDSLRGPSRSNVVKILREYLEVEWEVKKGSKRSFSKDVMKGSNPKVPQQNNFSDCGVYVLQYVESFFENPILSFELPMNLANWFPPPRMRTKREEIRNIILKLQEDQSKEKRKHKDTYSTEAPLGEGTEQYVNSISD
SENP7 block – SENP7 protease inhibitors, primary screen, biochemical, luminescence, uHTS. AID 434973, 2010. recombinant SENP7, Z-RLRGG-aminoluciferin luminescence, 40 min. inhibition, % at 5 µM. 330,000 tested, 1.5% active;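 active = inhibition above about 50% at the single test dose, limit read from the data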
Apaf-1 inh – inhibitors of human Apaf-1 apoptosome, primary screen, biochemical, DEVD-Rh110 fluorescence, uHTS; inhibition, % at 20 µM; 330,000 tested, 0.71% active; Apoptotic protease-activating factor 1 (Homo sapiens), O14727; reconstituted apoptosome caspase-3 activity; active = inhibition of at least 40% at 20 µM
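System: reconstituted apoptosome with Apaf-1, cytochrome c, caspase-9, procaspase-3, dATP; Signal: Rh110 fluorescence intensity; Schedule: 30 min compound preincubation, 50 min activation, room temperature; Reagent: cytochrome c trigger plus (Z-DEVD)2-Rh110 caspase-3 substrate.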
SENP8 block-2 – human SENP8 protease inhibitors, primary screen, biochemical, fluorescence, Nedd8 protein substrate, uHTS | AID 602440, 2012 | Sentrin-specific protease 8 (Homo sapiens), Q96LD8 | inhibition, % at 20 µM | recombinant SENP8 | 360,000 tested, 0.64% active; in the data active = inhibition mostly above about 40%, no sharp cut-off; inactive = mostly below about 27%
UBC13 inh – UBC13 polyubiquitin chain formation inhibitors, primary screen, biochemical, TR-FRET, uHTS; Ubiquitin-conjugating enzyme E2 N (Homo sapiens), P61088; inhibition, % at 20 µM; 330,000 tested, 0.47% active; in the data active = inhibition above about 45%, passing the limit was not always enough
SENP8 conf – SENP8 protease inhibitors, retest, confirmation, biochemical, luminescence, single concentration. shares compounds with SENP7 block. 6,200 tested, 40% active. inhibition, % at 12.5 µM. Recombinant SENP8, Z-RLRGG-aminoluciferin luminescence, 60 min;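 active = mean inhibition across replicates above about 50%, limit read from the data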
SENP6 conf – SENP6 protease inhibitors, confirmation, biochemical, luminescence, single concentration; shares compounds with SENP7 block; inhibition, % at 12.5 µM; 6,200 tested, 58% active; recombinant SENP6, Z-RLRGG-aminoluciferin luminescence
SENP7 confirm – SENP7 protease inhibitors, retest, confirmation, biochemical, luminescence, single concentration | inhibition, % at 12.5 µM | 6,200 tested, 69% active | recombinant SENP7, Z-RLRGG-aminoluciferin luminescence, 40 min | shares compounds with SENP7 block | AID 488917, 2010
Casp3 SENP sel – caspase-3 protease inhibitors, confirmation, selectivity assay for SENP inhibitor project, biochemical, single concentration; shares compounds with SENP7 block; purified caspase-3, Z-DEVD-aminoluciferin luminescence, 60 min; inhibition, % at 12.5 µM; 6,200 tested, 60% active; AID 488918, 2010;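 active = mean inhibition above about 50%, limit read from the data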
SENP luc ctr – counter-screen for SENP inhibitors: luminescence interference. shares compounds with SENP7 block. Pre-incubated SENP8/Z-RLRGG-aminoluciferin, luciferase luminescence interference. inhibition, % at 12.5 µM. 6,200 tested, 39% active. AID 488919;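 active = mean inhibition above about 50% when retested at one dose, limit read from the data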
A number is an active result; . = inactive; / = no result given. Sampled rows, rich in hits. Any-hit rate of the full collection: about 3.1%.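 Rule for the calls, unless noted: active = mean inhibition above about 50% in the one-dose retest (limit read from the data); inactive = the rest.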

SMILES	SENP8 block-1	SENP6 inh	SENP7 block	Apaf-1 inh	SENP8 block-2	UBC13 inh	SENP8 conf	SENP6 conf	SENP7 confirm	Casp3 SENP sel	SENP luc ctr
CSC1=NC=C(C#N)C2=NC(c3ccc(Cl)cc3)NN12 (stereo not drawn)	/	/	/	/	.	/	/	/	/	/	/
O=[N+]([O-])c1cc(-c2cnc3ccccc3n2)ccc1Oc1ccc(Cl)cc1	.	.	.	.	.	.	/	/	/	/	/
Cc1onc(-c2ccccc2)c1C(=O)OCC(=O)Nc1ccccc1Cl	/	/	/	/	.	/	/	/	/	/	/
Brc1ccccc1-n1nnc(-c2nccs2)n1	55	61	56	.	.	.	.	.	79	66	65
COC(=O)N=Nc1c(O)n(Cc2ccccc2)c2ccccc12	.	.	.	.	.	.	/	/	/	/	/
CC(C)c1ccc(NC(=O)C2Cc3c(-c4ccccc4Oc4ccccc4)ccnc3O2)cc1 (stereo not drawn)	/	/	/	/	.	/	/	/	/	/	/
Oc1c(Cl)cc(Cl)cc1C=Nc1cc(C(F)(F)F)ccc1N1CCc2ccccc2C1	95.9	.	99.1	.	.	.	94.4	96.1	102.2	95.4	62.2
O=[N+]([O-])c1cccnc1NCCc1ccccc1	81	95	88	.	.	.	.	69	88	72	.
Cc1cc(C)cc(-c2nc(-c3ccncc3)no2)c1	66	74	61	.	.	.	.	.	.	50	.
Cc1cc2c(cc1C)-n1nnnc1C(N1CCN(c3ncccc3C#N)CC1)C(=O)N2 (stereo not drawn)	/	/	/	/	.	/	/	/	/	/	/
C=CCN(CC=C)Cc1cc(=O)oc2cc(OC)ccc12	/	/	/	/	.	/	/	/	/	/	/
Cn1nc(C(C)(C)C)cc1NC(=O)C1(C)CCN1C(=O)c1ccccc1CCc1ccccc1 (stereo not drawn)	/	/	/	/	.	/	/	/	/	/	/
O=C(NCCCN1CCOCC1)c1ccc(/C=C2\Oc3ccccc3N(Cc3ccccc3F)C2=O)cc1	.	.	.	.	.	.	/	/	/	/	/
CCCCN(C)c1c(C)nc2ccc(C(=O)NCc3ccc4c(c3)OCO4)cn12	/	/	/	/	.	/	/	/	/	/	/
Cc1ccc(NC2=CC(=O)C(=O)c3ccccc32)cc1	55	66	.	87	.	.	.	66	.	.	.
O=C(Oc1ccc2c(c1)OCO2)c1cc2c(s1)CCC2	60.2	80.8	68.3	.	.	.	76.1	73.9	89.0	56.5	64.7
Cc1cccc(NCc2nc3ccccc3n2C)c1	.	50	56	.	.	.	.	.	79	71	56
COc1ccc(C2Nc3cccc4cccc(c34)N2)cc1	.	63.7	.	.	.	.	.	.	.	.	.
CC(C)OC(=O)/C=C1\C[C@@H](c2ccccc2C(F)(F)F)O[C@@H](c2ccccc2C(F)(F)F)O1	/	/	/	/	.	/	/	/	/	/	/
O=Cc1sc(Nc2ccccc2)nc1Cl	.	.	.	.	.	.	/	/	/	/	/
C(=N\N=C\c1cccs1)/c1cccs1	.	57	52	.	.	.	.	61	87	62	.
Nc1nc(-c2ccc(-c3ccccc3)cc2)cs1	68	.	73	.	.	.	.	82	97	55	.
Nc1c(-c2ccccc2)cnn1-c1cccc(Cl)c1	84	90	94	.	.	.	90	90	99	87	81
CCOC(=O)C1=CCN(S(=O)(=O)c2ccccc2Cl)C1c1cccc(F)c1 (stereo not drawn)	/	/	/	/	.	/	/	/	/	/	/
CC(C)C(C(=O)NCc1ccccc1)N1CCN(C(=O)C2CCCO2)CC1 (stereo not drawn)	/	/	/	/	.	/	/	/	/	/	/
SMILES	SENP8 block-1	SENP6 inh	SENP7 block	Apaf-1 inh	SENP8 block-2	UBC13 inh	SENP8 conf	SENP6 conf	SENP7 confirm	Casp3 SENP sel	SENP luc ctr
COC(=O)c1ccc(-c2nc(-c3ccc(Br)o3)no2)cc1	.	.	51.8	.	.	.	.	.	.	.	.
COc1ccc2cc1Oc1ccc(cc1)C[C@H]1c3cc(c(OC)cc3CCN1C)Oc1c(OC)c(OC)cc3c1[C@@H](C2)N(C)CC3	.	58.2	.	.	76.2	.	.	.	.	.	.
Cc1cc(C(=O)Nc2nnc(C(F)(F)F)s2)cs1	65.1	76.2	57.6	.	.	.	65.6	68.2	86.5	84.2	.
Cc1c(N2C(=O)/C(=C\c3ccccc3O)SC2=S)c(=O)n(-c2ccccc2)n1C	.	.	.	.	.	.	/	/	/	/	/
CCOC(=O)[C@]12CCC=C1N(Cc1ccc3c(c1)OCO3)C(=O)[C@H](CC(=O)NCCC(C)C)C2	/	/	/	/	.	/	/	/	/	/	/
Cc1ccc(C(=O)c2coc3c2C(=O)C(=O)c2ccccc2-3)cc1	.	.	.	.	56	.	/	/	/	/	/
c1ccc(CCNc2ncnc3c2cnn3-c2ccccc2)cc1	.	58	.	.	.	.	58	51	82	.	.
CC(C)c1cc(C(=O)Nc2cccc(Cl)c2)no1	88.6	89.0	90.9	.	.	.	94.4	95.9	101.7	91.7	87.6
N#Cc1c(N)n(CCNC(=O)c2ccccc2)c2nc3ccccc3nc12	.	.	.	.	.	.	/	/	/	/	/
COC(=O)CC1N(S(=O)(=O)c2ccc(C)cc2)c2ccccc2C1(C(=O)OC)C(=O)OC (stereo not drawn)	/	/	/	/	.	/	/	/	/	/	/
COC(=O)c1ccc(COc2cccn3c(N(C)C(=O)CCC4CCCC4)c(C)nc23)cc1	/	/	/	/	.	/	/	/	/	/	/
O=C(O)c1ccc(COc2cccc(CO)c2)cc1	64	74	86	.	.	.	.	70	93	93	74
COc1ccc(OC)c(N2C(=O)c3ccccc3C2c2nnnn2-c2ccc3c(c2)OCCO3)c1 (stereo not drawn)	/	/	/	/	.	/	/	/	/	/	/
COc1ncnc2c1ncn2CCCN1CCN(C(=O)C2CC2)CC1	/	/	/	/	.	/	/	/	/	/	/
Cn1c(SCc2ccc(C#N)cc2Cl)nc2ccccc21	68.8	75.4	80.0	.	.	.	.	75.9	56.7	.	.
O=c1cc(CN(Cc2ccccc2)Cc2ccccc2)c2ccccc2o1	/	/	/	/	.	/	/	/	/	/	/
COc1ccc(C2=NO[C@@H]3C(=O)N(c4ccc5c(c4)OCCO5)C(=O)[C@H]23)cc1OC	.	.	.	.	.	.	/	/	/	/	/
Cc1cccc2c1OCC/C2=N\NC(=O)COc1ccccc1Cl	.	.	72.6	.	.	.	.	.	.	.	.
